Results as given in publication PMC11890989 (Zoological Research, 2025).
“Also recorded” adds a separate entry of the source.

What was measured:
AjTRHR [1] = experiment: Intracellular Ca2+ mobilization; type: cell-based, Apostichopus japonicus; settings: negative control, reverse sequence of AjTRH7; Supplementary Figure S3B
How it was run: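 HEK293T cells were grown in DMEM with 10% FBS at 37°C and 5% CO2. At ~70% confluence they were transfected by lipofection with receptor-pcDNA3.1(+). Cells were loaded with 3 μmol/L Fura-2/AM for 30 min, then stimulated with peptide. Test peptides spanned 10−9–10−5 mol/L, with reversed-sequence peptide or empty-vector cells as negative controls. Fluorescence was read on a plate reader. Experiments were repeated independently at least three times.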

AjCCKP1 [2] = experiment: In vivo relative AjCCKP1 expression in circumoral nerve ring; parameters: species or system Apostichopus japonicus; settings: AjTRH7 0.5 mg/mL (HTG) injection; F(2,10)=6.852, P<0.05; Figure 7A
[3] = tested on: HEK293T cells transfected with empty pcDNA 3.1(+) vector; experiment: ERK1/2 phosphorylation, empty pcDNA 3.1; type: cell-based, human; settings: AjTRH7 10^−5 mol/L, negative control, Figure 4E
How it was run: (§1)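 HEK293T cells (DMEM, 10% FBS, 37°C, 5% CO2) were transfected at ~70% confluence with AjTRHR-pcDNA3.1(+) or empty vector using Lipofectamine 2000. Receptor cells received 10^−6 mol/L peptide for 0, 5, 15, 30, 45 or 60 min at 37°C. Lysate protein was BCA-normalised, run on 10% SDS-PAGE, blotted to PVDF and probed for pERK1/2 (1:2 000) and total ERK1/2 (1:1 000). Bands were ECL-detected and densitometry expressed as pERK/tERK; six repetitions, mean+SEM.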

AjTRHR [4] = experiment: Ligand binding assays / receptor activation summary; type: cell-based, Apostichopus japonicus; settings: for agonism at AjTRHR: bioinformatics and ligand-binding assays, cAMP/PKA-ERK/MAPK cascade and possibly Ca^2+-dependent pathway
AjCCKP1 [5] = experiment: In vivo relative AjCCKP1 expression in intestine, RT-qPCR; parameters: species or system Apostichopus japonicus; settings: AjTRH7 0.05 mg/mL (LTG) injection; F(2,10)=8.091, P<0.05; Figure 7B
Apostichopus japonicus [6] = experiment: In vivo weight gain rate; settings: 0.05 mg/mL (LTG) vs 0.5 mg/mL (HTG) AjTRH7
How it was run: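 Sub-adult sea cucumbers (30±5.8 g) were kept in filtered UV-sterilised seawater (18–20°C, 32 ppt, 12:12 h light/dark), six per tank and five tanks per group (30 per group), fed ad libitum each morning (commercial feed:sea mud 1:3). Peptide in sterile seawater at 0.5 or 0.05 mg/mL, or seawater alone, was injected orally into the coelom at 0.1% (v/w) every two days at noon for over 25 days. Body weight was taken at start and end to derive WGR. Analysis used linear mixed models with tank as random factor and Tukey tests.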

AjTRHR [7] = experiment: cAMP content; type: cell-based, Apostichopus japonicus; settings: 10^−9–10^−5 mol/L, 30 min; HEK293T, AjTRHR-pcDNA3.1(+); Figure 4C (AjTRH7), Figure 6A (AjTRH1)
How it was run: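 HEK293T cells transfected with AjTRHR-pcDNA3.1(+) or empty pcDNA3.1(+) were exposed to gradient-diluted peptide (10^−9–10^−5 mol/L) for 30 min. Cells were then washed twice in PBS and lysed, and intracellular cAMP was quantified with a commercial cAMP assay kit.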

AjTRHR [8] = experiment: ERK1/2 phosphorylation; type: cell-based, Apostichopus japonicus; settings: AjTRH7 10^−6 mol/L
How it was run: as §1

Apostichopus japonicus [9] = experiment: In vivo feed intake rate; settings: AjTRH1/AjTRH7 injection, A. japonicus
How it was run: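 Sub-adult sea cucumbers (~30 g) were held in UV-sterilised filtered seawater at 18–20°C, 32 ppt and 12:12 h light/dark. They were fed ad libitum each morning with commercial feed mixed 1:3 with sea mud. Six groups were set up, each in five tanks of six animals. Test peptide in sterile seawater (0.5 or 0.05 mg/mL) or seawater alone was injected at 0.1% (v/w) via the mouth into the coelom at noon every two days, for over 25 days. Uneaten food was collected daily, dried and weighed. FI was calculated per a prior method, and tank was a random factor in linear mixed models with Tukey tests.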

AjTRHR [10] = experiment: SRE-Luc reporter assay; type: cell-based, Apostichopus japonicus; settings: 10^-9-10^-5 mol/L; HEK293T expressing AjTRHR; Supplementary Figure S6
[11] = tested on: rodents, such as rats and squirrels; settings: ref Al-Arabi & Andrews, 2006, Frare et al., 2021, Puga et al., 2016, Schuhler et al., 2007, Schwartz et al., 2013, Steward et al., 2003; cited from earlier work
rats = settings: obese rats, prolonged TRH administration; ref Al-Arabi & Andrews, 2006; cited from earlier work

EWFKWPSGPLQ
Ca2+ response to reverse peptide sequence (AjTRHR [1]): no observable responses

pQLPGSPWKFWE [AjTRH7]
AjCCKP1 expression in CNR (AjCCKP1 [2]): significantly up-regulated
p-ERK1/2 response in empty vector cells [3]: no significant responses
agonism at AjTRHR (AjTRHR [4]): acts as an agonist for AjTRHR
AjCCKP1 expression in intestine (AjCCKP1 [5]): significantly up-regulated
inhibitory effect, LTG compared with HTG (WGR context) (Apostichopus japonicus [6]): stronger inhibitory effect in the LTG group than in the HTG group
cAMP accumulation (AjTRHR [7]): cAMP accumulation
p-ERK1/2 activity at 15 min (AjTRHR [8]; 15 min, 37°C, mean±SEM (n=6), F(5,10)=5.563, P<0.05, Figure 4E): markedly increased
p-ERK1/2 activity at 30 min (AjTRHR [8]; 30 min, 37°C, mean±SEM (n=6), F(5,10)=5.563, P<0.05, Figure 4E): markedly increased
p-ERK1/2 after the peak (AjTRHR [8]; after 15 min peak, up to 60 min): subsequently returning to baseline levels
food intake (summary) (Apostichopus japonicus [9]): inhibited food intake

pQYFA [AjTRH1]
agonism at AjTRHR (AjTRHR [4]): activates AjTRHR by increasing cAMP levels
binding to AjTRHR (AjTRHR [4]; inferred from receptor assays in HEK293T cells expressing AjTRHR): binds to AjTRHR
Ca2+ mobilization (SRE-driven luciferase activity) (AjTRHR [10]): no Ca^2+ mobilization was observed; also recorded: does not induce significant Ca^2+ influx
cAMP accumulation (AjTRHR [7]): cAMP accumulation
food intake (summary) (Apostichopus japonicus [9]): inhibited food intake

thyrotropin-releasing hormone [TRH]
feeding motivation and feeding behavior [11]: suppress feeding motivation and inhibit feeding behavior
body weight (rats): reduced body weight
food intake (rats): suppress food intake
resting metabolic rate (rats): elevate resting metabolic rates
